Laboratory results: ChEMBL document CHEMBL5223168, “Using Imidazo[2,1-b][1,3,4]thiadiazol Skeleton to Design and Synthesize Novel MNK Inhibitors” (ACS Med Chem Lett, 2023)
The source made the active and inactive calls. The rule behind the calls is not given here.

Key:
MDA-MB-231 [1] = experiment: Induction of cell cycle arrest in human MDA-MB-231 cells assessed as decrease in cyclin B1 level at 5 uM incubated for 24 hrs by Western blot analysis; assay type: functional, cell-based
Summary of the method: (§1)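 A549 and MDA-MB-231 cells treated 24 h with 5 μM; lysates resolved by SDS-PAGE and immunoblotted for cyclin B1, cyclin D3 and MMP-3.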

mTORC2 (Homo sapiens) = mTORC2 (Homo sapiens) (UniProt P42345+Q6R327+Q9BVC4+Q9BPZ7); experiment: Inhibition of mTORC2 in human LNCaP C4-2B cells assessed as inhibition of phosphorylation of AKT at Ser473 at 5 uM incubated for 2 hrs by Western blot analysis; assay type: cell-based
Summary of the method: (§2)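 C4-2B prostate cancer cells treated with inhibitor; lysates probed by Western blot for p-eIF4E, p-S6K (Thr389), p-rpS6 (Ser240/244) and p-AKT (Ser473).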

[2] = Apparent volume of distribution in mouse at 50 mg/kg, po and measured upto 24 hrs; assay type: ADME, organism-based; settings: in vivo
[3] = Toxicity in BALB/C nude mouse xenografted with human A549 cells assessed as body weight loss at 75 to 150 mg/kg, po QD for 14 days; assay type: organism-based; settings: in vivo, 336 h, dose 75-150 mg/kg, time 14 day
Summary of the method: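 A549 xenografts in nude mice dosed orally once daily at 75 or 150 mg/kg for 14 days; body weight monitored for tolerability, irinotecan 3 mg/kg as positive control group.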

A549 [4] = experiment: Induction of cell cycle arrest in human A549 cells assessed as accumulation of cells at G0/G1 phase at 5 uM incubated for 20 hrs by propidium iodide staining based flow cytometry (Rvb=70.9%); assay type: functional
[5] = target: T1, MAP kinase-interacting serine/threonine-protein kinase 2 (Homo sapiens, UniProt Q9HBH9); experiment: Inhibition of MNK2 (unknown origin) incubated for 60 mins using CREB as substrate in presence of ATP by LANCE Ultra kinase assay
Target sequence in this assay (Q9HBH9 whole entry): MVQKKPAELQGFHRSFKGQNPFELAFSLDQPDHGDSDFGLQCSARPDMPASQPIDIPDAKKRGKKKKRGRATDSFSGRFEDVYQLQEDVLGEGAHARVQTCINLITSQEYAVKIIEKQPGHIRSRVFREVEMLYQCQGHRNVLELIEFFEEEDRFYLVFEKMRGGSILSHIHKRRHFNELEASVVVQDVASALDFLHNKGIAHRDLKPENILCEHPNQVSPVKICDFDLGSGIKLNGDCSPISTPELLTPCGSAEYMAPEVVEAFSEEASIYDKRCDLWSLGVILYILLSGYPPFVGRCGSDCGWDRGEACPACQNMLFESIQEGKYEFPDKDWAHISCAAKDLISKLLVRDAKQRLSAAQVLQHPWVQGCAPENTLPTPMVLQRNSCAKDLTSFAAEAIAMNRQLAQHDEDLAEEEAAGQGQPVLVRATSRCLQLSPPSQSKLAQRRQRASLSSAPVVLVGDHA

[6] = Half life in mouse at 50 mg/kg, po and measured upto 24 hrs; assay type: ADME, organism-based; settings: in vivo
[7] = target: T1, MAP kinase-interacting serine/threonine-protein kinase 2; experiment: Inhibition of MNK2 (unknown origin) at 3 uM in presence of ATP by kinase assay
Summary of the method: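 Single-point kinase profiling: inhibitor tested at 3 μM against a panel of 60 kinases from different families, activity presented as heatmap.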
Target sequence in this assay (Q9HBH9 whole entry, looked up): as the sequence (Q9HBH9 whole entry) above

[8] = Oral bioavailability in mouse at 50 mg/kg and 25 mg/kg, iv and measured upto 24 hrs; assay type: ADME, organism-based; settings: in vivo
[9] = Cmax in mouse at 50 mg/kg, po and measured upto 24 hrs; assay type: ADME, organism-based; set-up: dose 50 mg/kg, time < 24 hrs, route po; settings: in vivo
[10] = Cmax in mouse at 25 mg/kg, iv and measured upto 24 hrs; assay type: ADME, organism-based; set-up: dose 25 mg/kg, time < 24 hrs, route iv; settings: in vivo
A549 [11] = experiment: Induction of cell cycle arrest in human A549 cells assessed as accumulation of cells at G2/M phase at 5 uM incubated for 16 hrs by propidium iodide staining based flow cytometry (Rvb=11.8%); assay type: functional
A549 [12] = experiment: Induction of cell cycle arrest in human A549 cells assessed as accumulation of cells at S phase at 5 uM incubated for 16 hrs by propidium iodide staining based flow cytometry (Rvb=12.8%); assay type: functional
A549 [13] = experiment: Inhibition of colony formation in human A549 cells at 1 to 5 uM measured after 10 days by crystal violet staining based clonogenic assay; assay type: functional, cell-based; settings: dose 1-5 µM, time 10.0 day
Summary of the method: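 Clonogenic assay over 10 days; cells treated with DMSO vehicle or compound at indicated concentrations, plates scanned and colonies quantified from three independent experiments.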

MEF = experiment: Inhibition of MNK in MNK1 knockout mouse MEF cells assessed as inhibition of eIF4E phosphorylation at 1 uM incubated for 2 hrs by Western blot analysis; assay type: cell-based
Summary of the method: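 MEFs lacking MNK1 or MNK2 (wild-type for comparison) treated 2 h at indicated concentrations; lysates immunoblotted for p-eIF4E, which reflects the remaining MNK isoform; quantified from three independent experiments, SEM.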

A549 [14] = experiment: Induction of cell cycle arrest in human A549 cells assessed as accumulation of cells at G0/G1 phase at 5 uM incubated for 8 hrs by propidium iodide staining based flow cytometry (Rvb=91.7%); assay type: functional
[15] = system: MAP kinase-interacting kinase MNK1/2 (Homo sapiens); experiment: Inhibition of MNK in human A549 cells assessed as inhibition of eIF4E phosphorylation at 3 uM incubated for 2 hrs by Western blot analysis
A549 [16] = experiment: Induction of cell cycle arrest in human A549 cells assessed as accumulation of cells at S phase at 5 uM incubated for 20 hrs by propidium iodide staining based flow cytometry (Rvb=13.6%); assay type: functional
MDA-MB-231 [17] = experiment: Antimigratory activity against human MDA-MB-231 cells assessed as inhibition of cell migration at 5 uM and measured upto 24 hrs by scratch wound healing assay; assay type: functional, cell-based
Summary of the method: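 Scratch wound-healing: A549 or MDA-MB-231 monolayers wounded, then exposed to 5 μM compound or DMSO; wound imaged at 6 and 24 h; percentage change in wound area quantified by image analysis at each time point.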

MDA-MB-231 [18] = experiment: Downregulation of MMP-3 in human MDA-MB-231 cells at 5 uM incubated for 24 hrs by Western blot anlaysis; assay type: functional, cell-based; summary of the method: as §1
[19] = system: MAP kinase-interacting kinase MNK1/2 (Homo sapiens); experiment: Inhibition of MNK in human MDA-MB-231 cells assessed as inhibition of eIF4E phosphorylation at 3 uM incubated for 2 hrs by Western blot analysis
A549 [20] = experiment: Downregulation of MMP-3 in human A549 cells at 5 uM incubated for 24 hrs by Western blot anlaysis; assay type: functional, cell-based; summary of the method: as §1
mTORC1 (Homo sapiens) = mTORC1 (Homo sapiens) (UniProt P42345+Q8N122+Q9BVC4); experiment: Inhibition of mTORC1 in human LNCaP C4-2B cells assessed as inhibition of phosphorylation of rpS6 at Ser240/244 at 5 uM incubated for 2 hrs by Western blot analysis; assay type: cell-based; summary of the method: as §2
[21] = target: Eukaryotic translation initiation factor 4E (Homo sapiens) (UniProt P06730); experiment: Inhibition of eIF4E phosphorylation in human A549 cells at 5 uM and measured upto 96 hrs by Western blot analysis; assay type: cell-based
Chain of Eukaryotic translation initiation factor 4E (Homo sapiens) (P06730 whole entry): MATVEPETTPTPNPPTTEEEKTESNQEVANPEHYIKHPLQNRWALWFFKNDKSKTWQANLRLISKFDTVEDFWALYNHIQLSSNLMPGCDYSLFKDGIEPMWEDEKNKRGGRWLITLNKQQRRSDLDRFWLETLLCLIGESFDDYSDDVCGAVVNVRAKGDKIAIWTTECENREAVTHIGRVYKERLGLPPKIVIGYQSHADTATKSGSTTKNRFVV
Summary of the method: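 Cells maintained with compound at 5 μM for up to 6 days for cell counts; eIF4E phosphorylation followed by immunoblot for up to 96 h.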

[22] = system: MAP kinase-interacting kinase MNK1/2 (Mus musculus); experiment: Inhibition of MNK in wild type mouse MEF cells assessed as inhibition of eIF4E phosphorylation at 3 uM incubated for 2 hrs by Western blot analysis
[23] = target: Dual specificity protein kinase CLK1 (Homo sapiens) (UniProt P49759); experiment: Inhibition of CLK1 (unknown origin) at 3 uM in presence of ATP by kinase assay
Chain of Dual specificity protein kinase CLK1 (Homo sapiens) (P49759 whole entry, looked up): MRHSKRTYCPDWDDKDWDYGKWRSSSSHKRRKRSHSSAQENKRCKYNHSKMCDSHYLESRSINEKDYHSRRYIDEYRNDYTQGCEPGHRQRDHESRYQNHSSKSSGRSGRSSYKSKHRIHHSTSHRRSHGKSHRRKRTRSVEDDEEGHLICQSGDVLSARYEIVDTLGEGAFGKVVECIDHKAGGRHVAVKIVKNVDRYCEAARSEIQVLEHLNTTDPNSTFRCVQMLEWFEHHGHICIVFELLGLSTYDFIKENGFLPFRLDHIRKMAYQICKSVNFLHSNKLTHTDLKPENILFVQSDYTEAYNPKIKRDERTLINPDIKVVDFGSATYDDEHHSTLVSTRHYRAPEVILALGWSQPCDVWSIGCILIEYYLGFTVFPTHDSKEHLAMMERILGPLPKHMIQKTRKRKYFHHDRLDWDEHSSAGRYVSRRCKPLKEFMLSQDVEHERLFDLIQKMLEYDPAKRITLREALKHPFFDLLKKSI

[24] = system: MAP kinase-interacting kinase MNK1/2 (Homo sapiens); experiment: Inhibition of MNK in human A549 cells assessed as reduction in IL-8 level at 1 to 10 uM incubated for 48 hrs by ELISA; settings: dose 1-10 µM
[25] = Tmax in mouse at 25 mg/kg, iv and measured upto 24 hrs; assay type: ADME, organism-based; settings: in vivo
[26] = Apparent volume of distribution in mouse at 25 mg/kg, iv and measured upto 24 hrs; assay type: ADME, organism-based; settings: in vivo, read-out: Vz

CN1CCN(C(=O)c2ccc(-c3nn4c(-c5ccc(C#N)cc5)cnc4s3)cc2)CC1
Activity (MDA-MB-231 [1]): Active | inhibition (mTORC2 (Homo sapiens)): inactive | Vz [2]: 3.155 L/kg | Activity [3]: < 10% | Activity (A549 [4]): 91.4% | IC50 [5]: 8.6 nM | half-life [6]: 4.42 h | inhibition [7]: 100% | bioavailability [8]: 60.9% | Cmax [9]: 17200 ng/mL | Cmax [10]: 32100 ng/mL | Activity (A549 [11]): 5.2% | Activity (A549 [12]): 5.2% | inhibition (A549 [13]): Dose-Dependent Effect | inhibition (MEF): Active | Activity (A549 [14]): 88.2% | inhibition [15]: Active | Activity (A549 [16]): 3.3% | Activity (MDA-MB-231 [17]): Active | Activity (MDA-MB-231 [18]): Active | inhibition [19]: Active | Activity (A549 [20]): Active | inhibition (mTORC1 (Homo sapiens)): inactive | inhibition [21]: Active | inhibition [22]: Active | inhibition [23]: Active | inhibition [24]: Active | Tmax [25]: 4.8 min | Vd [26]: 1.52 L/kg
